Data: ChEMBL document CHEMBL1153729, “Structurally diverse limonoids from the fruits of Swietenia mahagoni” (2009)
≈ marks a conversion by molar mass, not a printed value. Calls of active or inactive are those of the source. The calls are words filed in the database; no cut-off is given here.

Legend:
[1] = tested on: Trichophyton rubrum; test: Antifungal activity against Trichophyton rubrum ATCC 10218 after 48 hrs; format: functional, organism-based
How it was run: (§1)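 Fungi grown in Sabouraud dextrose broth with compounds for 48 h at 37 °C. Blank cultures received a limited amount of DMSO. Amphotericin B, dissolved in DMSO, served as the positive control.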

[2] = tested on: Shigella flexneri; test: Antibacterial activity against Shigella flexneri ATCC 12022 after 18 hrs; format: functional, organism-based
How it was run: (§2)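 Bacterial cells suspended in Mueller-Hinton broth at a final density of […]. Incubated aerobically with compounds in DMSO at 37 °C for 18 h, alongside DMSO-only blank cultures and an ofloxacin positive control. MIC taken as the lowest concentration giving complete inhibition of visible growth.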

[3] = tested on: Candida albicans; test: Antifungal activity against Candida albicans ATCC 1600 after 48 hrs; format: functional, organism-based; how it was run: as §1
[4] = tested on: Escherichia coli; test: Antibacterial activity against Escherichia coli ATCC 25922 after 18 hrs; format: functional, organism-based; how it was run: as §2
[5] = tested on: Saccharomyces; test: Antifungal activity against Saccharomyces sake ATCC 26421 after 48 hrs; format: functional, organism-based; how it was run: as §1
[6] = tested on: Bacillus subtilis; test: Antibacterial activity against Bacillus subtilis ATCC 6633 after 18 hrs; format: functional, organism-based; how it was run: as §2
[7] = tested on: Kocuria rhizophila; test: Antibacterial activity against Micrococcus luteus ATCC 9341 after 18 hrs; format: functional; conditions: for Activity: DC2201; for MIC: DC2201, 18 h; how it was run: as §2
[8] = tested on: Staphylococcus epidermidis; test: Antibacterial activity against Staphylococcus epidermidis ATCC 12228 after 18 hrs; format: functional, organism-based; how it was run: as §2
[9] = tested on: Staphylococcus aureus; test: Antibacterial activity against Staphylococcus aureus ATCC 25923 after 18 hrs; format: functional, organism-based; how it was run: as §2
[10] = tested on: Nannizzia gypsea; test: Antifungal activity against Microsporum gypseum ATCC 14683 after 48 hrs; format: functional, organism-based; how it was run: as §1
[11] = tested on: Pseudomonas aeruginosa; test: Antibacterial activity against Pseudomonas aeruginosa ATCC 14502 after 18 hrs; format: functional, organism-based; how it was run: as §2

Row | SMILES | Activity [1] | Activity [2] | Activity [3] | Activity [4] | Activity [5] | Activity [6] | Activity [7] | Activity [8] | Activity [9] | Activity [10] | Activity [11] | MIC [7]
1 | COC(=O)C[C@H]1C(C)(C)[C@H](OC(C)=O)[C@@H]2C=C3[C@H]([C@H](OC(C)=O)C[C@]4(C)[C@H]3CC(=O)O[C@H]4c3ccoc3)[C@@]1(C)C2=O | inactive | inactive | inactive | inactive | inactive | inactive | inactive | inactive | inactive | inactive | inactive | –
2 | CC1(C)C(=O)C=C[C@]2(C)[C@H]3CC[C@@]4(C)[C@H](c5ccoc5)OC(=O)[C@H]5O[C@]54[C@]3(C)C(=O)C[C@@H]12 | inactive | inactive | inactive | inactive | inactive | inactive | inactive | inactive | inactive | inactive | inactive | –
3 | COC(=O)C[C@H]1C(C)(C)C(=O)[C@@H]2CC3C4=CC(=O)O[C@@H](c5ccoc5)[C@]4(C)CC[C@@H]3[C@@]1(C)C2=O (some centres undefined) | inactive | inactive | inactive | inactive | inactive | inactive | inactive | inactive | inactive | inactive | inactive | –
4 | COC(=O)C[C@H]1C(C)(C)[C@H](OC(C)=O)[C@]2(OC(C)=O)C=C3[C@H]([C@H](OC(C)=O)C[C@]4(C)[C@H]3CC(=O)O[C@H]4c3ccoc3)[C@@]1(C)C2=O | inactive | inactive | inactive | inactive | inactive | inactive | inactive | inactive | inactive | inactive | inactive | –
5 | C/C=C(\C)C(=O)O[C@H]1C(C)(C)[C@H](CC(=O)OC)[C@]2(C)C(=O)[C@@]1(O)C=C1C3=CC(=O)O[C@@H](c4ccoc4)[C@]3(C)CC[C@@H]12 | inactive | inactive | inactive | inactive | inactive | inactive | inactive | inactive | inactive | inactive | inactive | –
6 | COC(=O)C[C@H]1C(C)(C)[C@@H](OC(C)=O)[C@@H]2CC3=C4CC(=O)O[C@@H](c5ccoc5)[C@]4(C)CC[C@@H]3[C@@]1(C)C2=O | inactive | inactive | inactive | inactive | inactive | inactive | inactive | inactive | inactive | inactive | inactive | –
7 | COC(=O)C[C@H]1C(C)(C)[C@H](OC(=O)C(C)C)[C@]2(O)CC3=C4CC(=O)O[C@@H](c5ccoc5)[C@]4(C)CC[C@@H]3[C@@]1(C)C2=O | inactive | inactive | inactive | inactive | inactive | inactive | – | inactive | inactive | inactive | inactive | 50 µg/mL (≈ 89.8 µM)
8 | COC(=O)C[C@H]1C(C)(C)[C@H](OC(C)=O)[C@]2(O)CC3=C4[C@@H](O)C(=O)O[C@@H](c5ccoc5)[C@]4(C)CC[C@@H]3[C@@]1(C)C2=O | inactive | inactive | inactive | inactive | inactive | inactive | inactive | inactive | inactive | inactive | inactive | –
9 | CC(=O)O[C@H]1C[C@@H](OC(C)=O)C(C)(C)[C@@H]2C[C@@H](OC(C)=O)[C@]3(C)[C@H](CC[C@@]4(C)[C@H](c5ccoc5)OC(=O)[C@H]5O[C@@]534)[C@@]12C | inactive | inactive | inactive | inactive | inactive | inactive | inactive | inactive | inactive | inactive | inactive | –
10 | C/C=C(\C)C(=O)O[C@H]1C(C)(C)[C@H](CC(=O)OC)[C@]2(C)C(=O)[C@@]1(O)CC1=C3[C@@H](O)C(=O)O[C@@H](c4ccoc4)[C@]3(C)CC[C@@H]12 | inactive | inactive | inactive | inactive | inactive | inactive | inactive | inactive | inactive | inactive | inactive | –
11 | COC(=O)C[C@H]1C(C)(C)C(=O)[C@@H]2CC3=C4CC(=O)O[C@@H](c5ccoc5)[C@]4(C)CC[C@@H]3[C@@]1(C)C2=O | inactive | inactive | inactive | inactive | inactive | inactive | inactive | inactive | inactive | inactive | inactive | –
12 | CC1COc2c(N3CCN(C)CC3)c(F)cc3c(=O)c(C(=O)O)cn1c23 (centres undefined) [OFLOXACIN] | – | – | – | – | – | – | – | – | – | – | – | 1.56 µg/mL (≈ 4.32 µM)
13 | C=C1C2=CC(=O)O[C@@H](c3ccoc3)[C@]2(C)CC[C@@H]1[C@@]1(C)[C@@H](O)CC(=O)C(C)(C)[C@@H]1CC(=O)OC | inactive | inactive | inactive | inactive | inactive | inactive | inactive | inactive | inactive | inactive | inactive | –
14 | CC(=O)O[C@H]1C[C@@H](O)C(C)(C)[C@@H]2C[C@@H](O)[C@]3(C)[C@H](CC[C@@]4(C)[C@H](c5ccoc5)OC(=O)[C@H]5O[C@@]534)[C@@]12C | inactive | inactive | inactive | inactive | inactive | inactive | inactive | inactive | inactive | inactive | inactive | –
